Key:
L1210 [1] = test: The compound was tested in vitro for cytotoxicity against proliferation of cultured lymphoid leukemia L1210 cells; assay type: functional, cell-based; settings: Mus musculus
Method in brief: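 Cultured lymphoid leukemia L1210 cells exposed to agent for 48 h; value is the nanomolar concentration giving 50% of control growth.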

L1210 [2] = test: The compound was tested in vitro for mitotic inhibition against proliferation of cultured lymphoid leukemia L1210 cells; assay type: functional, Mus musculus
Method in brief: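 Cultured lymphoid leukemia L1210 cells exposed to agent for 12 h; mitotic index scored as cells in mitosis over total cells; value is the nanomolar concentration producing a mitotic index of 0.5.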

P388 [3] = test: The compound was tested in vivo for percent increase in life span against lymphocytic leukemia P388 in mice after intraperitoneal administration of 0.5 mg/kg dose; assay type: functional; settings: Mus musculus, P388, ip
Method in brief: (§1)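 Mice bearing lymphocytic leukemia P388. The reported value is the percent increase in life span at the highest nontoxic dose tested.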

P388 [4] = test: The compound was tested in vivo for percent increase in life span against lymphocytic leukemia P388 in mice after intraperitoneal administration of 0.25 mg/kg dose; assay type: functional; settings: Mus musculus, P388, ip; method in brief: as §1
P388 [5] = test: The compound was tested in vivo for percent increase in life span against lymphocytic leukemia P388 in mice after intraperitoneal administration of 1 mg/kg dose; assay type: functional; settings: Mus musculus, P388, ip; method in brief: as §1
P388 [6] = test: The compound was tested in vivo for percent increase in life span against lymphocytic leukemia P388 in mice after intraperitoneal administration of 0.22 mg/kg dose; assay type: functional; settings: Mus musculus, P388, ip; method in brief: as §1
P388 [7] = test: The compound was tested in vivo for percent increase in life span against lymphocytic leukemia P388 in mice after intraperitoneal administration of 30 mg/kg dose; assay type: functional; settings: Mus musculus, P388, ip; method in brief: as §1
P388 [8] = test: The compound was tested in vivo for percent increase in life span against lymphocytic leukemia P388 in mice after intraperitoneal administration of 25 mg/kg dose; assay type: functional; settings: Mus musculus, P388, ip; method in brief: as §1

Row | SMILES | IC50 (L1210 [1]) | MI0.5 (L1210 [2]) | ILS at 1 mg/kg (P388 [5]) | other results
1 | CCOC(=O)Nc1cc2c(c(NC(=O)NCCCl)n1)N=C(c1ccc(OC(=O)NCCCl)cc1)C(C)N2 (stereo not given) | 570 nM |  |  | 
2 | CCOC(=O)Nc1cc2c(c(N)n1)N=C(c1ccccc1)[C@H](C)N2 [MIVOBULIN] | 0.09 nM | 0.14 nM |  | ILS at 0.5 mg/kg (P388 [3]): 64%
3 | CCOC(=O)Nc1cc2c(c(N)n1)N=C(c1ccc(O)cc1)C(C)N2 (racemic) | 0.22 nM | 0.47 nM |  | ILS at 0.5 mg/kg (P388 [3]): 55%
4 | CCCCNC(=O)Oc1ccc(C2=Nc3c(cc(NC(=O)OCC)nc3N)NC2C)cc1 (stereo not given) | 0.47 nM |  |  | ILS at 0.25 mg/kg (P388 [4]): 120%
5 | CCOC(=O)Nc1cc2c(c(N)n1)N=C(c1ccc(OC(=O)NCCCl)cc1)C(C)N2 (stereo not given) | 0.043 nM |  | 90% | 
6 | CCOC(=O)Nc1cc2c(c(N)n1)N=C(c1ccccc1)C(C)N2 (racemic) |  | 0.58 nM | 71% | 
7 | CCOC(=O)Nc1cc2c(c(N)n1)N=C(c1ccc(O)cc1)[C@H](C)N2 | 0.18 nM | 0.3 nM |  | ILS at 0.22 mg/kg (P388 [6]): 58%
8 | CCOC(=O)Nc1cc2c(c(N)n1)N=C(c1ccccc1)[C@@H](C)N2 |  | 27 nM |  | ILS at 30 mg/kg (P388 [7]): 88%
9 | CCOC(=O)Nc1cc2c(c(N)n1)N=C(c1ccc(OCc3ccccc3)cc1)C(C)N2 (stereo not given) | 7 nM | 30 nM | 120% | 
10 | CCOC(=O)Nc1cc2c(c(N)n1)N=C(c1ccc(O)cc1)[C@@H](C)N2 | 32 nM |  |  | ILS at 25 mg/kg (P388 [8]): 77%
11 | CCOC(=O)Nc1cc2c(c(N)n1)N=C(c1ccc(OC)cc1)C(C)N2 (stereo not given) |  | 0.42 nM | 69% | 

Reference: ChEMBL document CHEMBL1126268, “Antimitotic agents. Chiral isomers of ethyl [5-amino-1,2-dihydro-3-(4-hydroxyphenyl)-2-methylpyrido[3,4-b]pyrazin-7 -yl]carbamate” (J Med Chem, 1992)
